Only some compounds are listed: those with a hit (about 2% of all), similar ones and a draw of the others.
LGR2 antag: inhibitors of bursicon-induced Drosophila LGR2 receptor cAMP signaling; HEK293 LGR2, CRE-luciferase, bursicon-stimulated, 4 h; inhibition, % at 9.99 µM; AID 720647; actives 0.35% (n = 380,000);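 active = drop in luminescence signal, shown as inhibition above about 50% in the replicate tests, limit read from the data, passing the limit was not always enough; inconclusive = probably only some replicates passing the limit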;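 note: agonist challenge used bursicon conditioned medium at about half maximal strength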
Xi reactivation: X-chromosome reactivation activator | actives 0.055% (n = 360,000) | activation, % at 7.58 µM | XiGFP mouse fibroblasts, % GFP-positive cells imaging, 3 d; cells co-treated with 5-aza-dC sensitizer; scaled so ellipticine positive control = 100%;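 active = mean normalized replicate activation at least 10% and every replicate at or above 10%; inconclusive = only one of the two criteria met; inactive = mean below 10% and not all replicates reach 10%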;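 note: 0% = median of on-plate neutral control wells and 100% = ellipticine 6 µM median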
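assay system = SV40-immortalized XiGFP fibroblast cells, line 68-5-11 | buffer or medium = DMEM plus 5-aza-dC sensitizer | doses = single-point pinned compound dosing | times = 3-day compound exposure, then 15 min fixation at room temperature | benchmarks = positive control ellipticine, 6 µM final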
TROY signal inh: inhibitors of TROY-dependent NF-kB signaling | Q293 LMP1-TROYcd NF-kB luciferase reporter, 4 h | inhibition, % at 10 µM | actives 0.98% (n = 360,000) | AID 1347056;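 active = compounds whose plate-normalised and pattern-corrected inhibition of the luciferase reporter signal at the single screening dose is 50% or more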
CaV13 FRET inh: Primary screen for inhibitors of IQ motif and Ca2+-dependent inactivation inhibitor domain binding in CACNA1D, Förster resonance energy transfer in living cells, …. actives 0.098% (n = 340,000). HEK cells, CFP/YFP FRET ICDI-IQ, plate reader, 10 min; percent FRET-ratio fall versus neutral wells. inhibition, % at 12.3 µM;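 active = mean replicate inhibition of at least 30% and at least 1% of replicates passing that level; inconclusive = only one of the two criteria is met; inactive = neither criterion is met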;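 note: 0% = median of the neutral control wells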
TWEAK Fn14 block: TWEAK-Fn14 signaling inhibition; TWEAK-stimulated Fn14 reporter cells, luciferase luminescence, 8 h; inhibition, % at 10 µM; actives 2% (n = 360,000); AID 1159606; in the data active = inhibition above about 50%
Numbers without * were called inactive; u = inconclusive; x = no result given.

SMILES	LGR2 antag	Xi reactivation	TROY signal inh	CaV13 FRET inh	TWEAK Fn14 block
COc1ccc(S(=O)(=O)Nc2ccc3c(c2)CC(=O)N([C@@H](C)CO)C[C@@H](C)[C@@H](CN(C)S(=O)(=O)c2ccc(Cl)cc2)O3)cc1	1.8	0.4	x	x	x
CS(=O)(=O)Nc1ccc2c(c1)[C@H]1C[C@H](CC(=O)NCC(F)(F)F)O[C@@H](CO)[C@H]1O2	0.7	-0.1	x	x	x
Cc1ccccc1S(=O)(=O)N1CCCCN2[C@H](CO)[C@@H](c3ccc(-c4cncnc4)cc3)[C@@H]2C1	1.7	0.1	x	x	x
CCOC(=O)c1c(C)[nH]c(C(=O)CSc2ccccc2)c1C	x	x	37.9	x	67.2*
O=C(O)Cc1ccc(NC(=O)c2ccc(NC(=O)c3ccco3)cc2)cc1	x	x	7.7	-7.7	0.2
Cc1ccc(NC(=O)c2ccccc2)cc1	x	x	-63.5	-5.6	-2.1
COCC#Cc1cnc2c(c1)C(=O)N([C@@H](C)CO)C[C@@H](C)[C@@H](CN(C)C(=O)Nc1cc(F)ccc1F)O2	-6.7	0.4	x	x	x
COCC(=O)N1C[C@H]2[C@@H](c3ccccc31)[C@H](CO)N2C(=O)c1ccncc1	8.9	0.2	x	x	x
COC(=O)c1ccc(CCc2cc(O)c(Br)cc2O)cc1	-13.4	0.0	-3.5	-6.4	91.8*
O=C(Nc1nc2ccc(F)cc2s1)c1cccc(S(=O)(=O)N2CCc3ccccc32)c1	3.5	0.2	33.4	-1.1	57.1*
Cc1cc(C(C)(C)C)cc(S(=O)(=O)NCCO)c1C	x	x	x	-6.4	85.2*
N=c1cc(C2(O)CCCCC2)n2c(nc3ccccc32)s1	x	x	27.3	-5.0	64.0*
CCNC(=S)NNC(=O)Cn1c(=O)c2c(ncn2CCOC)n(Cc2ccccc2)c1=O	8.1	0.1	-0.6	-2.9	93.5*
Cc1noc(C)c1NC(=O)N(C)C[C@@H]1Oc2ccc(NC(=O)Nc3ccc(C(F)(F)F)cc3)cc2CC(=O)N([C@@H](C)CO)C[C@@H]1C	6.6	0.0	x	x	x
COc1ccc(S(=O)(=O)Nc2ccc3c(c2)C(=O)N([C@H](C)CO)C[C@@H](C)[C@@H](CN(C)C(=O)Nc2ccc(C(F)(F)F)cc2)OCCCC[C@@H](C)O3)cc1	4.1	0.0	x	x	x
Cn1cccc1C(=O)NC(=O)COC(=O)c1ccc(S(C)(=O)=O)c([N+](=O)[O-])c1	x	x	29.8	x	96.3*
CN(C)CCCNC(=O)C[C@@H]1C=C[C@H](NC(=O)Cc2cccnc2)[C@@H](CO)O1	-7.7	0.0	x	x	x
O=C(/C=C/c1ccccc1)Nc1cccc(C(=O)O)c1	103.4*	0.2	-21.1	2.7	40.8
CS(=O)(=O)c1ccc(C(=O)OCc2nnc(-c3ccc(Cl)cc3)o2)cc1[N+](=O)[O-]	x	x	65.6*	x	64.2*
COc1ccc(NC(=O)N(C)C[C@@H]2OCCCC[C@@H](C)Oc3ccc(NS(=O)(=O)c4ccc(F)cc4)cc3C(=O)N([C@H](C)CO)C[C@@H]2C)cc1	5.7	0.1	x	x	x
Cc1ccc(C(C)C)c(OCc2ccc(C(=O)N/N=C/c3ccc(O)c(O)c3)cc2)c1	-70.2	0.4	-12.5	-5.6	62.0*
COc1ccccc1-c1cn(CC[C@@H]2CC[C@@H](NS(=O)(=O)c3ccccc3C)[C@H](CO)O2)nn1	5.0	0.2	x	x	x
COc1ccc(-c2nnc3ccc(SCC(=O)Nc4nc5ccc(C)cc5s4)nn23)cc1OC	-8.9	-0.2	87.4*	-3.8	98.4*
Cc1ccccc1-n1ncc2c([N+](=O)[O-])cc([N+](=O)[O-])cc21	3.5	x	51.4*	-5.4	1.7
CCOc1cccc(C(=O)Nc2ccc3ccccc3c2)c1	65.9*	0.0	15.3	-5.1	51.8*
SMILES	LGR2 antag	Xi reactivation	TROY signal inh	CaV13 FRET inh	TWEAK Fn14 block
CSc1nc2ccc(NC(=O)C3=NNC(=O)CC3)cc2s1	-39.1	0.1	-30.1	-7.4	-9.0
Cc1sc(NC(=O)/C=C/c2ccc(C(C)C)cc2)c(C#N)c1C	x	x	-20.6	-2.5	11.9
Cc1ccc(/C=C2\SC(=S)N(Cc3ccccc3)C2=O)o1	x	x	2.8	-8.4	15.5
COc1ccc(C(=O)NC2CC2)cc1OC1CCN(Cc2cc(C)c(C)cc2C)CC1	-10.5	-0.2	15.7	-3.4	87.8*
COc1cc(/C=C/c2nc3ccccc3c(=O)[nH]2)cc(Cl)c1O	-1.9	0.1	-34.0	-8.1	-27.5
COC(=O)CSc1ncnc2c1cnn2Cc1ccccc1	x	x	8.1	x	3.7
Cn1c(-c2ccccc2)cnc1SCC(=O)N1CCCCC1	x	x	61.3*	x	93.5*
O=S(=O)(Nc1ccc(-n2cccc2)cc1)c1ccc(Cl)c(Cl)c1	9.2	0.3	55.5*	-4.0	-26.5
